Measured values as given in ChEMBL document CHEMBL1275392, “Assessment of chemoselective neoglycosylation methods using chlorambucil as a model” (2010).

Legend:
A549 = experiment: Growth inhibition of human A549 cells expressing p53 after 7 days by celltiter-glo assay; assay type: functional; conditions: A549, 168 h
SK-OV-3 = experiment: Growth inhibition of human SKOV3 cells after 7 days by celltiter-glo assay; assay type: functional; conditions: SK-OV-3, 168 h
[1] = Growth inhibition of human p53 deficient Hep3B cells after 7 days by celltiter-glo assay; assay type: functional, Hep 3B2; conditions: 168 h
Method in brief: (§1)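 Cells seeded at 500 per well in 384-well plates. Compounds came from 30 mM DMSO stocks, serially diluted and tested in quadruplicate. Incubation was 7 d at 37 °C under 5% CO2. Calcein AM (10 μM) and EthD-1 were added, followed by a fluorescence read. CellTiter-Glo lysis was then done for 10 min at room temperature, with a luminescence read. GI50 came from curve fitting.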

HT-29 = experiment: Growth inhibition of human HT-29 cells after 7 days by celltiter-glo assay; assay type: functional; conditions: HT-29, 168 h
HCT-15 = experiment: Growth inhibition of human HCT15 cells after 7 days by celltiter-glo assay; assay type: functional; conditions: HCT-15, 168 h
NCI-H460 = experiment: Growth inhibition of human NCI-H460 cells after 7 days by celltiter-glo assay; assay type: functional; conditions: NCI-H460, 168 h
DU-145 = experiment: Growth inhibition of human DU145 cells after 7 days by celltiter-glo assay; assay type: functional; conditions: DU-145, 168 h
[2] = Growth inhibition of human p53 deficient H1299 cells after 7 days by celltiter-glo assay; assay type: functional; conditions: NCI-H1299, 168 h; method in brief: as §1
SF-268 [3] = experiment: Growth inhibition of human SF268 cells after 7 days by celltiter-glo assay; assay type: functional; conditions: SF-268, 168 h
SF-268 [4] = experiment: Ratio of compound GI50 to chlorambucil GI50 for human SF268 cells; assay type: functional
MCF7 = experiment: Growth inhibition of human MCF7 cells after 7 days by celltiter-glo assay; assay type: functional; conditions: MCF7, 168 h

Row | Structure (SMILES) | GI50 (A549) | GI50 (SK-OV-3) | GI50 [1] | GI50 (HT-29) | GI50 (HCT-15) | GI50 (NCI-H460) | GI50 (DU-145) | GI50 [2] | GI50 (SF-268 [3]) | RatioGI50 (SF-268 [4]) | GI50 (MCF7)
1 | CON(CCCc1ccc(N(CCCl)CCCl)cc1)[C@@H]1O[C@H]2[C@H](OC(=O)[C@H]2O)[C@H]1O | 3.7 µM | 5.2 µM | 1.3 µM | 3.6 µM | 0.99 µM | 3.8 µM | 1.9 µM | 0.4 µM | 0.46 µM | 12 | 1.1 µM
2 | CON(CCCc1ccc(N(CCCl)CCCl)cc1)C1O[C@H](C(=O)O)[C@H](O)[C@H](O)[C@H]1O (stereo partly specified) | 17.1 µM | 12.8 µM | 14.7 µM | 14.9 µM | 8.1 µM | 34 µM | 16.3 µM | 4.9 µM | 8.9 µM |  | 4.5 µM
3 | CON(CCCc1ccc(N(CCCl)CCCl)cc1)[C@@H]1O[C@H](CCl)[C@@H](O)[C@H](O)[C@H]1O | 3 µM | 2.1 µM | 3.2 µM | 2.1 µM | 1.2 µM | 5.8 µM | 3.7 µM | 1.3 µM | 2.1 µM |  | 4.9 µM
4 | CON(CCCc1ccc(N(CCCl)CCCl)cc1)C1O[C@@H](C)[C@@H](OCc2ccccc2)[C@@H](OCc2ccccc2)[C@@H]1OCc1ccccc1 (stereo partly specified) | 6.4 µM | 7.2 µM | 9.5 µM | 7.5 µM | 4.6 µM | 15.8 µM | 10 µM | 3.3 µM | 5.7 µM |  | 4 µM
5 | CON(CCCc1ccc(N(CCCl)CCCl)cc1)C1O[C@H](CO)[C@@H](O)[C@@H](O)[C@H]1O (stereo partly specified) | 3.4 µM | 3 µM | 4.4 µM | 0.6 µM | 0.97 µM | 9.5 µM | 5.8 µM | 0.53 µM | 3.1 µM |  | 9.3 µM
6 | CON(CCCc1ccc(N(CCCl)CCCl)cc1)[C@@H]1O[C@H](C(=O)O)[C@@H](O)[C@H](O)[C@H]1O | 5.5 µM | 3.1 µM | 4.9 µM | 3.2 µM | 1.03 µM | 9.1 µM | 3.9 µM | 0.99 µM | 1.6 µM |  | 6 µM
7 | CON(CCCc1ccc(N(CCCl)CCCl)cc1)[C@H]1C[C@@H](O)[C@H](O)[C@@H](CO)O1 | 3.1 µM | 1.12 µM | 3.7 µM | 1.2 µM | 0.7 µM | 5.4 µM | 4.3 µM | 0.58 µM | 2.5 µM |  | 5.4 µM
8 | CON(CCCc1ccc(N(CCCl)CCCl)cc1)C1O[C@H](C(=O)O)[C@H](O)[C@H](O)[C@H]1NC(C)=O (stereo partly specified) | 22 µM | 11 µM | 11.8 µM | 12 µM | 19.1 µM | 42 µM | 16.7 µM | 3.8 µM | 4.2 µM |  | 4.4 µM
9 | O=C(CCCc1ccc(N(CCCl)CCCl)cc1)N/N=C/[C@@H](O)[C@H](O)CO | 7.5 µM | 6.2 µM | 4.1 µM | 4.8 µM | 7.3 µM | 10.8 µM | 9.5 µM | 2.6 µM | 2.6 µM |  | 4.2 µM
10 | CON(CCCc1ccc(N(CCCl)CCCl)cc1)C1O[C@@H](CO)[C@H](O)[C@H](O)[C@H]1O (stereo partly specified) | 3.1 µM | 2.5 µM | 2 µM | 2.1 µM | 1.4 µM | 7.9 µM | 4.1 µM | 1.3 µM | 2.3 µM |  | 7.9 µM
11 | CON(CCCc1ccc(N(CCCl)CCCl)cc1)C1O[C@H](C)[C@H](O)[C@H](O)[C@H]1O (stereo partly specified) | 9.6 µM | 1.7 µM | 2.6 µM | 6.7 µM | 0.82 µM | 5.9 µM | 4.1 µM | 3.5 µM | 1.7 µM |  | 3 µM
12 | CON(CCCc1ccc(N(CCCl)CCCl)cc1)C1C[C@H](O)[C@H](O)CO1 (stereo partly specified) | 2.6 µM | 2 µM | 2.6 µM | 2.6 µM | 2.3 µM | 5.8 µM | 4 µM | 3.7 µM | 2.1 µM |  | 0.96 µM
13 | CON(CCCc1ccc(N(CCCl)CCCl)cc1)[C@@H]1O[C@H](CO)[C@@H](O)[C@H](O[C@H](C)C(=O)O)[C@H]1NC(C)=O | 8.6 µM | 7 µM | 8 µM | 6.3 µM | 3.1 µM | 13.1 µM | 8.9 µM | 2.4 µM | 4.1 µM |  | 4.5 µM
14 | CON(CCCc1ccc(N(CCCl)CCCl)cc1)[C@@H]1O[C@H](CO[C@@H]2O[C@H](CO)[C@H](O)[C@H](O)[C@H]2O)[C@@H](O)[C@H](O)[C@H]1O | 40 µM | 27 µM | 29 µM | 27.4 µM | 20 µM | 45.5 µM | 36 µM | 17.8 µM | 16.3 µM |  | 21 µM
15 | CON(CCCc1ccc(N(CCCl)CCCl)cc1)[C@@H]1O[C@H](CO)[C@@H](O)[C@H](O)[C@H]1F | 2.6 µM | 2 µM | 3.2 µM | 2.4 µM | 1.08 µM | 6.4 µM | 4.2 µM | 1.2 µM | 2.2 µM |  | 7.3 µM
